# Results from ChEMBL document CHEMBL1221207, “Expanding the promiscuity of a natural-product glycosyltransferase by directed evolution” (Nat Chem Biol, 2007).
# Substitutions are numbered along the chain they refer to.
# Key:
# [1] = test system: T1, Oleandomycin glycosyltransferase (Streptomyces antibioticus), Q53685 [A242V]; assay: Activity of Streptomyces antibioticus OleD A242V mutant assessed as as rate of glucoside formation measured as nanomoles of product formed per minute per mg of enzyme
# T1 sequence (whole entry): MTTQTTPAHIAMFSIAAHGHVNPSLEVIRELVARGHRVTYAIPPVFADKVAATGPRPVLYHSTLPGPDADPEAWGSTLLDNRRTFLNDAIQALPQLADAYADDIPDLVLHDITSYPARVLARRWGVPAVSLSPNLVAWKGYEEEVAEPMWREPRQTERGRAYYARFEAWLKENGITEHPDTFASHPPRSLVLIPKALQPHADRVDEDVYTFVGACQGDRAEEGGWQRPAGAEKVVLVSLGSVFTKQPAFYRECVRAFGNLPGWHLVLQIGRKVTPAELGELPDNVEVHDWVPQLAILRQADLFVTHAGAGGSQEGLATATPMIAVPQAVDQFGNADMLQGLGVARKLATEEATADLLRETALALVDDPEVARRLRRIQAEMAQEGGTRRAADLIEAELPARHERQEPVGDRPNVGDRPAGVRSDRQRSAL
# [2] = test system: T2, Oleandomycin glycosyltransferase (Streptomyces antibioticus), Q53685 [P67T,S132F,A242V]; assay: Activity of Streptomyces antibioticus OleD P67T/S132F/A242V mutant assessed as conversion rate of compound to produce glucoside 3 using NDP sugar donor UDP-4-amino-glucose after 3 hrs by HPLC
# T2 sequence (whole entry): T1 sequence (whole entry) with P67T, S132F
# How it was run: (§1)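 End-point donor-specificity assay with purified OleD enzyme. Percentage conversion was read after 3 h. Quenched reactions were run by reverse-phase C18 HPLC with a 10–90% CH3CN gradient in 0.1% formic acid/H2O over 20 min at 1 ml min–1, with detection at 254 nm. Products were identified by LC-MS, by comparison to standards where available, and by fluorescence.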
# [3] = test system: T2, Oleandomycin glycosyltransferase (Streptomyces antibioticus), Q53685 [P67T,S132F,A242V]; assay: Activity of Streptomyces antibioticus OleD P67T/S132F/A242V mutant assessed as conversion rate of compound to produce glucoside 3 using NDP sugar donor-UDP-4,6-dideoxyglucose after 3 hrs by HPLC; how it was run: as §1
# [4] = test system: T2, Oleandomycin glycosyltransferase (Streptomyces antibioticus), Q53685 [P67T,S132F,A242V]; assay: Activity of Streptomyces antibioticus OleD P67T/S132F/A242V mutant assessed as conversion rate of compound to produce glucoside 3 using NDP sugar donor UDP-2-amino-glucose after 3 hrs by HPLC; how it was run: as §1
# [5] = test system: T2, Oleandomycin glycosyltransferase (Streptomyces antibioticus), Q53685 [P67T,S132F,A242V]; assay: Activity of Streptomyces antibioticus OleD P67T/S132F/A242V mutant assessed as conversion rate of compound to produce glucoside 3 using NDP sugar […] after 3 hrs by HPLC; how it was run: as §1
# [6] = test system: T3, Oleandomycin glycosyltransferase (Streptomyces antibioticus), Q53685 [P67T]; assay: Activity of Streptomyces antibioticus OleD P67T mutant assessed as conversion rate of compound to produce glucoside 3 using NDP sugar donor UDP-6-azido-glucose after 3 hrs by HPLC; how it was run: as §1
# T3 sequence (whole entry): T1 sequence (whole entry) with P67T, V242A
# [7] = test system: T4, Oleandomycin glycosyltransferase (Streptomyces antibioticus), Q53685 [S132F]; assay: Activity of Streptomyces antibioticus OleD S132F mutant assessed as conversion rate of compound to produce glucoside 3 using NDP sugar donor UDP-glucose after 3 hrs by HPLC; how it was run: as §1
# T4 sequence (whole entry): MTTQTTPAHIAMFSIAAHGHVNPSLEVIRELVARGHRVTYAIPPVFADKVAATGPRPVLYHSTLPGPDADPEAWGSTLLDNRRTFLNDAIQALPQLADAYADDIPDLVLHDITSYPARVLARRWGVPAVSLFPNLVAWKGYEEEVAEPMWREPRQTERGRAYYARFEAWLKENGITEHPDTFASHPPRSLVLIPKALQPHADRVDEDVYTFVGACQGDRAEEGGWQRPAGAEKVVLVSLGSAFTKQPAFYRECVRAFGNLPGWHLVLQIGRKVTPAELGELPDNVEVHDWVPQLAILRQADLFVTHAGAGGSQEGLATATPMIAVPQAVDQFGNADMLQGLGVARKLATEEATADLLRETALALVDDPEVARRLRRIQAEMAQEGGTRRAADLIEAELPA
# [8] = test system: T4, Oleandomycin glycosyltransferase (Streptomyces antibioticus), Q53685 [S132F]; assay: Activity of Streptomyces antibioticus OleD S132F mutant assessed as conversion rate of compound to produce glucoside 3 using NDP sugar donor UDP-6-deoxy-glucose after 3 hrs by HPLC; how it was run: as §1
# [9] = test system: T4, Oleandomycin glycosyltransferase (Streptomyces antibioticus), Q53685 [S132F]; assay: Activity of Streptomyces antibioticus OleD S132F mutant assessed as conversion rate of compound to produce glucoside 3 using NDP sugar donor UDP-xylose after 3 hrs by HPLC; how it was run: as §1
# [10] = test system: T1, Oleandomycin glycosyltransferase (Streptomyces antibioticus), Q53685 [A242V]; assay: Activity of Streptomyces antibioticus OleD A242V mutant assessed as conversion rate of compound to produce glucoside 3 using NDP sugar donor UDP-6-deoxy-glucose after 3 hrs by HPLC; how it was run: as §1
compound,measurement,setting,value
Cc1cc(=O)oc2cc(O)ccc12,Activity,[1],5.4 nmol/min
same,Activity,[2],13%
same,Activity,[3],45%
same,Activity,[4],24%
same,Activity,[5],21%
same,Activity,[6],2%
same,Activity,[7],48%
same,Activity,[8],10%
same,Activity,[9],1.5%
same,Activity,[10],6%
